Tests used:
[1] = biological target: T1, cGMP-inhibited 3',5'-cyclic phosphodiesterase 3A (Homo sapiens, UniProt Q14432); experiment: Inhibition of human recombinant PDE3A at 50 uM by fluorescence polarization assay using cGMP as substrate
[2] = biological target: T1, cGMP-inhibited 3',5'-cyclic phosphodiesterase 3A; experiment: Inhibition of human recombinant PDE3A at 50 uM by fluorescence polarization assay using cAMP as substrate
HT-29 [3] = experiment: Cytotoxicity against human HT-29 cells at 50 uM after 72 hrs by celltiter glo assay; type: functional; conditions: HT-29, 72 h, read-out: GI
Outline: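 HT-29 cells in RPMI 1640 plus 5% FBS, cultures >95% viable by Trypan blue. Seeded at 5000 cells/well and incubated 18–24 h, then exposed to a single 50 μM screening dose in triplicate. Live cells measured by CellTiter-Glo luminescent ATP assay at 72 h; percent growth inhibition reported.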

HT-29 [4] = experiment: Cytotoxicity against human HT-29 cells after 72 hrs by celltiter glo assay; type: functional, cell-based; conditions: HT-29, 72 h
Outline: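 HT-29 cells grown in RPMI 1640 with 5% FBS, used only at >95% viability (Trypan blue). 5000 cells/well, left 18–24 h before treatment. Viability read by CellTiter-Glo luminescence (ATP content) 72 h after treatment. IC50 from 8 concentrations, at least four replicates each, fitted to a four-parameter logistic equation.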

[5] = biological target: T1, cGMP-inhibited 3',5'-cyclic phosphodiesterase 3A; experiment: Inhibition of human recombinant PDE3A by fluorescence polarization assay using cAMP as substrate
[6] = biological target: T1, cGMP-inhibited 3',5'-cyclic phosphodiesterase 3A; experiment: Inhibition of human recombinant PDE3A by fluorescence polarization assay using cGMP as substrate
[7] = biological target: Baculoviral IAP repeat-containing protein 5 (Homo sapiens, UniProt O15392); experiment: Inhibition of survivin
Sequence of Baculoviral IAP repeat-containing protein 5 (O15392 whole entry): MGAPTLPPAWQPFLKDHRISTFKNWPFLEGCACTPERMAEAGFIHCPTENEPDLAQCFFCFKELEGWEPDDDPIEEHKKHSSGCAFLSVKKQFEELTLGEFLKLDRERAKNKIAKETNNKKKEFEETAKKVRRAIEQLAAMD

T1 sequence (Q14432 whole entry): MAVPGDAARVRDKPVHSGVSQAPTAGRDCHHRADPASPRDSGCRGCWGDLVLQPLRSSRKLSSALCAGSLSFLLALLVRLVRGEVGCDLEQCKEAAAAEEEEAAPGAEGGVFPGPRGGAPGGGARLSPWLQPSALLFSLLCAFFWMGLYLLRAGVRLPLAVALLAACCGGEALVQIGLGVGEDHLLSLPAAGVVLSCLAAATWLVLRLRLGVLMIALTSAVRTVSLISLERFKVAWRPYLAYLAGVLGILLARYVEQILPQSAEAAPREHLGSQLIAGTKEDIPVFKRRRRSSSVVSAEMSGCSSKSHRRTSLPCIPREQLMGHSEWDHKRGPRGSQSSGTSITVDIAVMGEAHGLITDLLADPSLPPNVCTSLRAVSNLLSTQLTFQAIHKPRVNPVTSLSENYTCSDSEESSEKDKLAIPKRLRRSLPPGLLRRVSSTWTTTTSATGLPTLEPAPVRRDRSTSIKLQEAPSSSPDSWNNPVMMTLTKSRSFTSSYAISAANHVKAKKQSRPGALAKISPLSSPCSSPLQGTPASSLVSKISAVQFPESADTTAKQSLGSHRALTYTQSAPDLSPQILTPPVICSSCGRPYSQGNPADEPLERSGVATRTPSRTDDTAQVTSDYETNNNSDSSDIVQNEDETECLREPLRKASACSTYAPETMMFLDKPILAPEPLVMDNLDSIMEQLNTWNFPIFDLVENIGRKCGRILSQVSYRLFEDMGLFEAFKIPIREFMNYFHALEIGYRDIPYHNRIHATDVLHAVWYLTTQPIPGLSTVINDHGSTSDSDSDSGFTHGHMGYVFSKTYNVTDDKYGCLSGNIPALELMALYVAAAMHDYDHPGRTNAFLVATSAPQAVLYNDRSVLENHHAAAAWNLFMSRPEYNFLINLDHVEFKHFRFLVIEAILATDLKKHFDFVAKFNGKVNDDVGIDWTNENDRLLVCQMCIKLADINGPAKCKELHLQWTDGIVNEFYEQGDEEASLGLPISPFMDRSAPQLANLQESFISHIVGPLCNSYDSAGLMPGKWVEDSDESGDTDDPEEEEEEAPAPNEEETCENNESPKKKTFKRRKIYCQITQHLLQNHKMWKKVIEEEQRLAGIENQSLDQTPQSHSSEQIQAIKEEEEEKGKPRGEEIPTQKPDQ

COc1ccc(-c2cc(-c3ccc(Br)cc3)[nH]c(=N)c2C#N)c(OC)c1
inhibition [1]: 70% | inhibition [2]: 25% | inhibition of growth at 50 µM (HT-29 [3]): 2%

COc1ccc(OC)c(-c2cc(-c3ccc(Br)cc3)[nH]c(=N)c2C#N)c1
inhibition [1]: 20% | inhibition [2]: 20% | IC50 (HT-29 [4]): 4 µM | inhibition of growth at 50 µM (HT-29 [3]): 95%

N#Cc1c(-c2ccccc2O)cc(-c2ccc(Br)cc2)[nH]c1=O
inhibition [1]: 28% | inhibition [2]: 10% | IC50 (HT-29 [4]): 21 µM | inhibition of growth at 50 µM (HT-29 [3]): 94%

CCOc1ccc(-c2cc(-c3ccsc3)[nH]c(=N)c2C#N)cc1
IC50 [5]: 13.3 µM | IC50 [6]: 13.5 µM | inhibition [1]: 80% | inhibition [2]: 55% | inhibition of growth at 50 µM (HT-29 [3]): -10%

N#Cc1c(-c2ccccc2O)cc(-c2cccc(Br)c2)[nH]c1=N
inhibition [1]: 36% | inhibition [2]: 18% | inhibition of growth at 50 µM (HT-29 [3]): 30%

N#Cc1c(-c2ccsc2)cc(-c2ccccc2)[nH]c1=N
inhibition [1]: 0% | inhibition [2]: 4% | inhibition of growth at 50 µM (HT-29 [3]): 25%

N#Cc1c(-c2ccccc2O)cc(-c2ccc(Br)cc2)[nH]c1=N
inhibition [1]: 27% | inhibition [2]: 22% | inhibition of growth at 50 µM (HT-29 [3]): 23%

N#Cc1c(-c2ccccc2O)cc(-c2ccccc2Br)[nH]c1=O
inhibition [1]: 50% | inhibition [2]: 34% | inhibition of growth at 50 µM (HT-29 [3]): 22%

N#Cc1c(-c2ccccc2O)cc(-c2ccccc2Br)[nH]c1=N
inhibition [1]: 40% | inhibition [2]: 20% | inhibition of growth at 50 µM (HT-29 [3]): 28%

N#Cc1c(-c2cccc(Cl)c2)cc(-c2ccccc2)[nH]c1=O
inhibition [1]: 24% | inhibition [2]: 10% | IC50 (HT-29 [4]): 2.1 µM | inhibition of growth at 50 µM (HT-29 [3]): 80%

N#Cc1c(-c2ccccc2O)cc(-c2ccsc2)[nH]c1=N
inhibition [1]: 26% | inhibition [2]: 21% | inhibition of growth at 50 µM (HT-29 [3]): 44%

N#Cc1c(-c2ccccc2Cl)cc(-c2ccc(Br)cc2)[nH]c1=O
inhibition [1]: 36% | inhibition [2]: 18% | inhibition of growth at 50 µM (HT-29 [3]): 5%

CCOc1ccccc1-c1cc(-c2ccsc2)[nH]c(=N)c1C#N
inhibition [1]: -10% | inhibition [2]: 37% | IC50 (HT-29 [4]): 6 µM | inhibition of growth at 50 µM (HT-29 [3]): 92%

COc1ccc(OC)c(-c2cc(-c3ccc(Br)cc3)[nH]c(=O)c2C#N)c1
inhibition [1]: 17% | inhibition [2]: 8% | inhibition of growth at 50 µM (HT-29 [3]): 33%

N#Cc1c(-c2cccc(Cl)c2)cc(-c2ccc(Br)cc2)[nH]c1=O
inhibition [1]: 21% | inhibition [2]: 8% | inhibition of growth at 50 µM (HT-29 [3]): 7%

CCOc1ccc(-c2cc(-c3ccsc3)[nH]c(=O)c2C#N)cc1
inhibition [1]: 0% | inhibition [2]: 7% | inhibition of growth at 50 µM (HT-29 [3]): -1%

COc1ccccc1-c1cc(-c2ccsc2)[nH]c(=N)c1C#N
inhibition [2]: 47% | IC50 (HT-29 [4]): 35 µM | inhibition of growth at 50 µM (HT-29 [3]): 78%

N#Cc1c(-c2ccccc2O)cc(-c2ccsc2)[nH]c1=O
inhibition [1]: 37% | inhibition [2]: 21% | IC50 (HT-29 [4]): 46 µM | inhibition of growth at 50 µM (HT-29 [3]): 79%

COc1ccc(-c2cc(-c3ccc(Br)cc3)[nH]c(=O)c2C#N)c(OC)c1
inhibition [1]: -8% | inhibition [2]: 2% | inhibition of growth at 50 µM (HT-29 [3]): 0%

COc1ccccc1-c1cc(-c2ccsc2)[nH]c(=O)c1C#N
inhibition [1]: 8% | inhibition [2]: 10% | inhibition of growth at 50 µM (HT-29 [3]): 20%

N#Cc1c(-c2ccccc2O)cc(-c2cccc(Br)c2)[nH]c1=O
inhibition [1]: 45% | inhibition [2]: 20% | inhibition of growth at 50 µM (HT-29 [3]): -5%

COc1ccc(-c2cc(-c3ccsc3)[nH]c(=N)c2C#N)cc1
inhibition [1]: 30% | inhibition [2]: 10% | IC50 (HT-29 [4]): 2.7 µM | inhibition of growth at 50 µM (HT-29 [3]): 75%

N#Cc1c(-c2ccccc2)cc(-c2cc(Br)ccc2O)[nH]c1=O
Kd [7]: 5.7 µM

N#Cc1c(-c2ccccc2Cl)cc(-c2ccc(Br)cc2)[nH]c1=N
inhibition [1]: 47% | inhibition [2]: 36% | inhibition of growth at 50 µM (HT-29 [3]): -16%

N#Cc1c(-c2ccsc2)cc(-c2ccccc2)[nH]c1=O
inhibition [1]: 9% | inhibition [2]: 7% | inhibition of growth at 50 µM (HT-29 [3]): -10%

N#Cc1c(-c2ccc(Cl)cc2)cc(-c2ccsc2)[nH]c1=O
inhibition [1]: 14% | inhibition [2]: 5%

COc1ccc(-c2cc(-c3ccsc3)[nH]c(=O)c2C#N)cc1
inhibition [1]: 0% | inhibition [2]: 8% | inhibition of growth at 50 µM (HT-29 [3]): -20%

N#Cc1c(-c2cccc(Cl)c2)cc(-c2ccccc2)[nH]c1=N
inhibition [1]: 20% | inhibition [2]: 15%

N#Cc1c(-c2cccc(Cl)c2)cc(-c2ccc(Br)cc2)[nH]c1=N
inhibition [1]: 13% | inhibition [2]: 10% | inhibition of growth at 50 µM (HT-29 [3]): 7%

N#Cc1c(-c2ccc(Cl)cc2)cc(-c2ccsc2)[nH]c1=N
inhibition [1]: 45% | inhibition [2]: 28% | inhibition of growth at 50 µM (HT-29 [3]): 65%

CCOc1ccccc1-c1cc(-c2ccsc2)[nH]c(=O)c1C#N
inhibition [1]: 20% | inhibition [2]: 5% | IC50 (HT-29 [4]): 1.25 µM | inhibition of growth at 50 µM (HT-29 [3]): 80%
